Compound activity deposited in PubChem by several laboratories.
NadD inh: inhibitors of Staphylococcus aureus NadD. AID 602399. purified NadD enzyme, colorimetric absorbance read-out. inhibition, % at 20 µM. hit rate 0.78% among 360,000; in the data active = inhibition above about 26%
IMP-1 inhibitor: inhibitors of Pseudomonas aeruginosa IMP-1 metallo-beta-lactamase; purified IMP-1, nitrocefin hydrolysis, epi-absorbance fluorescence; inhibition, % at 5.6 µM; hit rate 0.45% among 290,000; AID 1556;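 active = inhibition above the mean plus 3 SD of all compounds in the same screening run, cut at about 4.5% in these data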;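 note: 0% = IMP-1 with DMSO and 100% = DMSO wells lacking enzyme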
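System: Purified recombinant IMP-1 metallo-beta-lactamase enzyme | Measured by: Fluorescence quenching readout, ex 480/em 530 nm | Replication: Singlicate | Incubation: 15 min preincubation plus 25 min reaction at 25 °C | Evaluation: Percent inhibition from optical density relative to buffer-blank wells | Benchmarks: DMSO with and without IMP-1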
VIM-2 inh: inhibitors of Pseudomonas aeruginosa VIM-2 metallo-beta-lactamase; purified VIM-2, nitrocefin hydrolysis, epi-absorbance fluorescence; inhibition, % at 5.6 µM; hit rate 0.89% among 290,000; AID 1527;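 active = inhibition above the mean of all tested compounds plus 3 SD, cutoff set per screening run, cut at about 7.5% in these data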;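 note: red hydrolysis product quenches plate fluorescence so inhibitors raise well fluorescence; 0% = enzyme with DMSO and 100% = DMSO without enzyme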
HCV core dimer: blocks dimerization of HCV core protein; TR-FRET GST/Flag-core106 dimerization, 1536-well; inhibition, % at 5 µM; hit rate 0.33% among 300,000;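 active = inhibition above the mean of all tested compounds plus 3 SD, set per screening campaign, cut at about 45% in these data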
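assay system = GST-tagged and Flag-tagged HCV core protein residues 1-106 | controls = unlabelled core106 and no-GST-core106 wells | incubation = compound-protein-antibody incubation 4 h at 22.5 °C | probe or stimulus = Eu donor and XL665 acceptor anti-tag antibodies | read-out = % inhibition based on acceptor/donor emission ratio | signal = TR-FRET 671 and 617 nm emission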
An asterisk follows results filed as active; . = no result given. This is a sample that favours compounds with a hit; in the whole collection about 1.9% have one here.

SMILES	NadD inh	IMP-1 inhibitor	VIM-2 inh	HCV core dimer
CCN(C(=O)c1cc2c(=O)n3cccc(C)c3nc2s1)C1CCCCC1	-2.2	-2.2	9.0*	-7.9
CCS(=O)(=O)Nc1ccc2[nH]c(=O)[nH]c2c1	0.3	-2.2	-1.9	-6.6
S=C1NC2=C(CCC/C2=C\c2ccccc2)C(c2ccccc2)N1 (stereo not drawn)	26.5	-5.4	-2.8	15.8
Cc1ccc2nc(/C(C#N)=C\c3cc(C)n(-c4cccc([N+](=O)[O-])c4)c3C)[nH]c2c1	29.4*	-1.4	-2.5	12.0
CCOc1ccc(C2C(C#N)=C(N)SC(N)=C2C#N)c(OCC)c1	3.9	-1.4	-1.6	37.5
Cc1ccc(C2(C)NC(=O)N(CC(=O)NNC(=O)c3ccccc3)C2=O)cc1 (stereo not drawn)	-4.3	.	.	.
CC1=NN2C(=N)/C(=C\c3cc(C)n(-c4cccc(C)c4)c3C)C(=O)N=C2S1	13.9	-3.9	-4.0	14.6
CCCCCC(=O)N(O)C1CC(=O)N(c2ccccc2)C1=O (stereo not drawn)	3.1	0.8	8.1*	-0.4
C=CCn1c(SCC(=O)NCCCC)nc2scc(-c3ccco3)c2c1=O	38.3*	7.9*	1.7	1.6
CCN(C(=O)C(C)N1C(=O)/C(=C/c2ccco2)SC1=S)C1CCS(=O)(=O)C1 (stereo not drawn)	10.5	7.8*	-1.6	9.2
O=C(O)CCNc1cc(N2CCN(C(=O)c3ccco3)CC2)c2noc3c2c1C(=O)c1ccccc1-3	28.4	7.0*	0.1	-150.4
Cc1ccc2nc(-c3ccc(NC(=O)COC(=O)c4ccco4)cc3)sc2c1	-2.0	-1.9	1.7	-15.4
CCCCN(CCCC)CCCN1CC(=O)N2[C@@H](Cc3c([nH]c4ccccc34)C2(C)C)C1=O	-6.4	-1.4	-3.1	0.6
COc1ccc2oc(C(=O)c3ccccc3)c(NC(=O)CN3CCN(C)CC3)c2c1	-2.7	-2.4	9.2*	-10.2
CCCCCC#CCC#CCC#CCC#CCCCC(=O)O	.	0.4	-1.8	53.8*
CC1=NN(C(=O)c2ccc(C)o2)C(O)(c2ccccc2)C1 (stereo not drawn)	-7.8	45.6*	-0.9	-1.5
CCCCn1c(=NC(C)=O)c(C#N)cc2c(=O)n3cccc(C)c3nc21	4.3	.	.	2.7
Cc1ccc(C(=O)N(C)CCOc2ccccc2)cc1S(=O)(=O)N1CCOCC1	-4.5	.	.	.
CC(C)Cn1c(/C=C/c2ccco2)nc2ccccc21	1.8	-4.1	-2.6	47.1*
CCN1CCN(Cc2ccc(NC(=O)c3cc(NC(=O)C4=NN(c5ccccc5)C(=O)C4)cc(OC)c3)cc2C(F)(F)F)CC1	32.9*	.	.	-9.7
CCOC(=O)c1sc(N/N=C/c2ccccc2)nc1C	1.7	-2.0	-2.2	-9.2
COc1ccc(CC(=O)Nc2cccc(-c3nnc(-c4ccccc4)o3)c2)cc1OC	-12.6	-1.4	-3.9	.
COc1ccccc1-c1ccc(/C=C2\C=CC(=O)O2)o1	2.0	5.4*	4.9	23.0
CCOC(=O)c1oc2ccc(Br)cc2c1NC(=O)CN1CCN(C)CC1	-4.5	4.0	9.8*	-7.0
COC1=C(Nc2ccccc2OC)C(=O)c2ccccc2C1=O	-1.9	0.7	10.0*	0.8
SMILES	NadD inh	IMP-1 inhibitor	VIM-2 inh	HCV core dimer
CCCCN1C(=O)/C(=C2\SC(N3CCOCC3)=NC2=O)c2ccccc21	6.4	-4.9	4.7	-11.1
CC1=C(C)CC(C(=O)NC2CCCC2)C(C(=O)O)C1 (stereo not drawn)	-7.1	-1.7	-1.8	.
O=C(C=P(c1ccccc1)(c1ccccc1)c1ccccc1)c1ccccc1-c1ccccc1C(=O)C=P(c1ccccc1)(c1ccccc1)c1ccccc1	55.8*	.	.	.
CC1=CCC(C(=O)O)C(C(=O)NC2CCCCC2)C1 (stereo not drawn)	-6.1	32.0*	-1.3	-13.4
O=C(NO)c1cc(OCC(F)(F)F)ccc1OCC(F)(F)F	-1.4	-2.3	11.6*	2.1
O=S1(=O)CCN(Cc2ccncc2)CC1	0.8	.	.	.
C#CCOCCOCCOCCNc1nc(N2CCN(C(=O)CCCCCCCCCCNC(=O)[C@H]([C@@H](C)CC)n3cc(CCCCN=C(N)N)nn3)CC2)nc(N2CCN(C(=O)CCCCCCCCCCNC(=O)[C@H]([C@@H](C)CC)n3cc(CCCCN=C(N)N)nn3)CC2)n1	.	.	.	15.6
COc1ccc(CCNC(=O)c2cc3c(=O)n4cccc(C)c4nc3n(CCCN3CCOCC3)c2=N)cc1	-2.2	-3.3	7.8*	6.2
Oc1c(CN2CCOCC2)cc(COCc2ccccc2)c2cccnc12	-6.6	-5.6	7.7*	1.4
O=C(NCc1ccccc1)c1cc(C2CCCCN2C(=O)c2ccccc2)on1 (stereo not drawn)	-5.7	.	.	.
O=C(c1cc(S(=O)(=O)N2CCOCC2)ccc1F)N(CCc1ccccc1)Cc1ccccc1	-4.6	.	.	1.6
CN(C(=O)CSc1nc(N)cc(N)n1)C1CCS(=O)(=O)C1 (stereo not drawn)	-1.0	-3.7	0.7	-6.2
CCCCn1c2c(c(=N)c3c1CCC3)CCC2	6.4	4.8*	-8.2	1.5
CCn1cc(C(=O)O)c(=O)c2cc(S(=O)(=O)N(C)C)ccc21	-1.7	-2.3	8.7*	-1.4
Cc1ccc(-c2cc(C(=O)Nc3ccccn3)c3ccccc3n2)o1	10.6	-4.3	-3.8	64.3*
C[C@H](CO)N1C[C@H](C)[C@H](CN(C)C(=O)NC2CCCCC2)Oc2cc(-c3cccnc3)ccc2S1(=O)=O	6.4	.	.	.
Cc1cccn2c(=O)c3cc(C(=O)N4CC(C)CC(C)C4)sc3nc12 (stereo not drawn)	-1.2	-1.8	11.6*	10.7
Cc1ccc(C(=O)Nc2ccc(N3CCN(C)CC3)cc2)cc1	0.7	-6.6	9.7*	1.6
NC(CC(=O)OC1CCCCC1)C(=O)OC1CCCCC1 (stereo not drawn)	-7.9	5.4*	2.9	-2.9
COc1ccccc1Nc1c2c(nc3ccc(N)cc13)CCCC2	3.6	-3.5	8.7*	-1.6
O=c1oc2c(O)cccc2cc1-c1nc2ccccc2[nH]1	0.2	7.2*	6.4	.
COc1ccc2c(c1)c(=O)oc1cc3occ(C(C)(C)C)c3cc12	0.9	22.0*	1.1	1.8
Oc1ccc2ccccc2c1/C=N/Nc1nnc(-c2ncc[nH]2)c2ccccc12	50.8*	35.6*	-3.7	-2.1
COC(=O)[C@H](Cc1ccccc1)NS(=O)(=O)c1ccc(F)cc1Br	0.6	.	.	.
COc1ccc(C(C[N+](=O)[O-])c2c(C)[nH]c3ccccc23)cc1OC (stereo not drawn)	-2.8	12.9*	-0.2	-4.3
SMILES	NadD inh	IMP-1 inhibitor	VIM-2 inh	HCV core dimer
COc1ccccc1C(CCN(Cc1ccccc1)C(C)=O)c1ccco1 (stereo not drawn)	-7.4	-2.6	-4.2	-1.4
CCn1c(SCC(=O)Nc2oc(-c3ccccc3)c(-c3ccccc3)c2C#N)nnc1-c1ccncc1	17.2	4.1	-1.5	3.3
CCOc1ccc(CN(C(=O)c2cccs2)C2CCS(=O)(=O)C2)cc1 (stereo not drawn)	-2.5	-0.7	-0.3	-1.3
Cn1c(C(=O)NCCN2CCOCC2)cc2c(=O)n3ccccc3nc21	4.9	-0.6	8.3*	4.4
COc1ccc(NC(=O)CSc2nnc(C)c3ccccc23)cc1	2.1	2.5	-3.8	1.8
N=C1/C(=C\c2ccc(OC(=O)c3ccccc3Cl)cc2)C(=O)N=C2SC(N3CCOCC3)=NN12	47.7*	-1.8	-4.5	20.4
